According to ChEMBL document CHEMBL1155459, “On-bead screening of a combinatorial fumaric acid derived peptide library yields antiplasmodial cysteine protease inhibitors with unusual peptide sequences” (J Med Chem, 2009):
Peptide text beside a SMILES is read from it.

Legend:
[1] = Inhibition of Plasmodium falciparum falcipain-2 after 12 hrs by fluorescence spectroscopy-based on-bead assay; design: concentration or dose not given beside the values; conditions: concentration not given here
Outline: (§1)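 Library members on resin (PEGA, theoretical loading 0.40 mmol/g; added as DMSO suspension, 0.64 mM final inhibitor) preincubated with enzyme 12 h, then Cbz-Phe-Arg-AMC 40 μM added; AMC release followed by fluorescence (ex 380/em 460 nm). Kinetics compared with inhibitor-free amino-PEGA resin.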

[2] = biological target: Rhodesain (Trypanosoma brucei rhodesiense) (UniProt Q95PM0); test: Inhibition of Trypanosoma brucei rhodesiense rhodesain after 12 hrs by fluorescence spectroscopy-based on-bead assay; design: concentration or dose not given beside the values; conditions: concentration not given here; outline: as §1
Sequence of Rhodesain (Trypanosoma brucei rhodesiense) (Q95PM0 1-450): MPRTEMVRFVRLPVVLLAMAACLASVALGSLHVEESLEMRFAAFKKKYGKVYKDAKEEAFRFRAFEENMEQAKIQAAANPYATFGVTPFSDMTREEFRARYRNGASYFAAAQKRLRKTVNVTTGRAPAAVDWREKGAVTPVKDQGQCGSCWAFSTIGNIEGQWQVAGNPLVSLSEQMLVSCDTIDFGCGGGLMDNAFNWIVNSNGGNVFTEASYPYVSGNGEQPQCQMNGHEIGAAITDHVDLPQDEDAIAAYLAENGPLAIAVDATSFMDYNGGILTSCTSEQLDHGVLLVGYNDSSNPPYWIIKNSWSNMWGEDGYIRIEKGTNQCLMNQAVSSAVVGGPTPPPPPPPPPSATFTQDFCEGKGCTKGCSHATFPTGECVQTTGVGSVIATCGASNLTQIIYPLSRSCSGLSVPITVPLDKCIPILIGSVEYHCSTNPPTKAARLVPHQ

SMILES: CC(=O)NC[C@H](NC(=O)/C=C/C(=O)NCC(=O)NCC(=O)N[C@@H](Cc1ccccc1)C(=O)O)C(=O)N[C@@H](Cc1ccccc1)C(=O)N[C@@H](C)C(=O)N[C@H](C(N)=O)C(C)C (HELM PEPTIDE1{[O=C(/C=C/C(=O)[*:2])NCC(=O)NCC(=O)N[C@@H](Cc1ccccc1)C(=O)O].[O=C([C@H](CN[*:3])N[*:1])[*:2]].F.A.V.[am]}|PEPTIDE2{[ac]}$PEPTIDE1,PEPTIDE2,2:R3-1:R2$$$V2.0)
- inhibition [1]: 45%
- inhibition [2]: 15%

SMILES: CC(C)[C@H](NC(=O)[C@@H](NC(=O)[C@@H](NC(=O)[C@H](Cc1ccccc1)NC(=O)/C=C/C(=O)N[C@@H](C)C(=O)NCC(=O)N[C@@H](Cc1ccccc1)C(=O)O)c1ccccc1)C(C)C)C(N)=O (HELM PEPTIDE1{[C[C@H](NC(=O)/C=C/C(=O)[*:2])C(=O)NCC(=O)N[C@@H](Cc1ccccc1)C(=O)O].F.[Phg].V.V.[am]}$$$$V2.0)
- inhibition [1]: 58%
- inhibition [2]: 77%

SMILES: CC[C@H](C)[C@H](NC(=O)[C@H](Cc1ccccc1)NC(=O)/C=C/C(=O)N[C@@H](C)C(=O)NCC(=O)N[C@@H](Cc1ccccc1)C(=O)O)C(=O)N[C@@H](CC(C)C)C(=O)N[C@H](C(N)=O)C(C)C (HELM PEPTIDE1{[C[C@H](NC(=O)/C=C/C(=O)[*:2])C(=O)NCC(=O)N[C@@H](Cc1ccccc1)C(=O)O].F.I.L.V.[am]}$$$$V2.0)
- inhibition [1]: 51%
- inhibition [2]: 61%

SMILES: CC(C)C[C@H](NC(=O)[C@@H](NC(=O)[C@H](CCC(N)=O)NC(=O)/C=C/C(=O)NCC(=O)NCC(=O)N[C@@H](Cc1ccccc1)C(=O)O)c1ccccc1)C(=O)N[C@H](C(N)=O)C(C)C (HELM PEPTIDE1{[O=C(/C=C/C(=O)[*:2])NCC(=O)NCC(=O)N[C@@H](Cc1ccccc1)C(=O)O].Q.[Phg].L.V.[am]}$$$$V2.0)
- inhibition [1]: 50%
- inhibition [2]: 62%

SMILES: CC(=O)NC[C@H](NC(=O)/C=C/C(=O)N[C@@H](C)C(=O)NCC(=O)N[C@@H](Cc1ccccc1)C(=O)O)C(=O)N[C@H](C(=O)N[C@@H](CC(C)C)C(=O)N[C@H](C(N)=O)C(C)C)c1ccccc1 (HELM PEPTIDE1{[C[C@H](NC(=O)/C=C/C(=O)[*:2])C(=O)NCC(=O)N[C@@H](Cc1ccccc1)C(=O)O].[O=C([C@H](CN[*:3])N[*:1])[*:2]].[Phg].L.V.[am]}|PEPTIDE2{[ac]}$PEPTIDE1,PEPTIDE2,2:R3-1:R2$$$V2.0)
- inhibition [1]: 52%
- inhibition [2]: 56%

SMILES: CC(C)[C@H](NC(=O)[C@H](C)NC(=O)[C@@H](NC(=O)[C@H](Cc1ccccc1)NC(=O)/C=C/C(=O)N[C@@H](C)C(=O)NCC(=O)N[C@@H](Cc1ccccc1)C(=O)O)C1CCCCC1)C(N)=O (HELM PEPTIDE1{[C[C@H](NC(=O)/C=C/C(=O)[*:2])C(=O)NCC(=O)N[C@@H](Cc1ccccc1)C(=O)O].F.[O=C([C@@H](N[*:1])C1CCCCC1)[*:2]].A.V.[am]}$$$$V2.0)
- inhibition [1]: 29%
- inhibition [2]: 21%

SMILES: CC(C)C[C@H](NC(=O)[C@H](CC(N)=O)NC(=O)/C=C/C(=O)N[C@@H](C)C(=O)NCC(=O)N[C@@H](Cc1ccccc1)C(=O)O)C(=O)N[C@@H](CC(C)C)C(=O)N[C@H](C(N)=O)C(C)C (HELM PEPTIDE1{[C[C@H](NC(=O)/C=C/C(=O)[*:2])C(=O)NCC(=O)N[C@@H](Cc1ccccc1)C(=O)O].N.L.L.V.[am]}$$$$V2.0)
- inhibition [1]: 57%
- inhibition [2]: 59%

SMILES: CC(=O)NC[C@H](NC(=O)/C=C/C(=O)NCC(=O)NCC(=O)N[C@@H](Cc1ccccc1)C(=O)O)C(=O)N[C@@H](Cc1ccccc1)C(=O)N[C@@H](CC(C)C)C(=O)N[C@H](C(N)=O)C(C)C (HELM PEPTIDE1{[O=C(/C=C/C(=O)[*:2])NCC(=O)NCC(=O)N[C@@H](Cc1ccccc1)C(=O)O].[O=C([C@H](CN[*:3])N[*:1])[*:2]].F.L.V.[am]}|PEPTIDE2{[ac]}$PEPTIDE1,PEPTIDE2,2:R3-1:R2$$$V2.0)
- inhibition [1]: 59%
- inhibition [2]: 51%

SMILES: CC(C)C[C@H](NC(=O)[C@@H](NC(=O)[C@H](C)NC(=O)/C=C/C(=O)N[C@@H](C)C(=O)NCC(=O)N[C@@H](Cc1ccccc1)C(=O)O)c1ccccc1)C(=O)N[C@H](C(N)=O)C(C)C (HELM PEPTIDE1{[C[C@H](NC(=O)/C=C/C(=O)[*:2])C(=O)NCC(=O)N[C@@H](Cc1ccccc1)C(=O)O].A.[Phg].L.V.[am]}$$$$V2.0)
- inhibition [1]: 55%
- inhibition [2]: 72%

SMILES: CC(C)C[C@H](NC(=O)[C@H](C)NC(=O)/C=C/C(=O)NCC(=O)NCC(=O)N[C@@H](Cc1ccccc1)C(=O)O)C(=O)N[C@H](C(=O)N[C@H](C(N)=O)C(C)C)C(C)C (HELM PEPTIDE1{[O=C(/C=C/C(=O)[*:2])NCC(=O)NCC(=O)N[C@@H](Cc1ccccc1)C(=O)O].A.L.V.V.[am]}$$$$V2.0)
- inhibition [1]: 29%
- inhibition [2]: 55%

SMILES: CC(C)[C@H](NC(=O)[C@H](C)NC(=O)[C@H](Cc1ccccc1)NC(=O)[C@H](Cc1ccccc1)NC(=O)/C=C/C(=O)N[C@@H](C)C(=O)NCC(=O)N[C@@H](Cc1ccccc1)C(=O)O)C(N)=O (HELM PEPTIDE1{[C[C@H](NC(=O)/C=C/C(=O)[*:2])C(=O)NCC(=O)N[C@@H](Cc1ccccc1)C(=O)O].F.F.A.V.[am]}$$$$V2.0)
- inhibition [1]: 30%
- inhibition [2]: 37%

SMILES: CC(C)C[C@H](NC(=O)[C@H](Cc1ccccc1)NC(=O)[C@H](CCC(N)=O)NC(=O)/C=C/C(=O)NCC(=O)NCC(=O)N[C@@H](Cc1ccccc1)C(=O)O)C(=O)N[C@H](C(N)=O)C(C)C (HELM PEPTIDE1{[O=C(/C=C/C(=O)[*:2])NCC(=O)NCC(=O)N[C@@H](Cc1ccccc1)C(=O)O].Q.F.L.V.[am]}$$$$V2.0)
- inhibition [1]: 62%
- inhibition [2]: 57%

SMILES: CC(C)[C@H](NC(=O)[C@H](C)NC(=O)[C@@H](NC(=O)[C@H](Cc1ccccc1)NC(=O)/C=C/C(=O)NCC(=O)NCC(=O)N[C@@H](Cc1ccccc1)C(=O)O)C1CCCCC1)C(N)=O (HELM PEPTIDE1{[O=C(/C=C/C(=O)[*:2])NCC(=O)NCC(=O)N[C@@H](Cc1ccccc1)C(=O)O].F.[O=C([C@@H](N[*:1])C1CCCCC1)[*:2]].A.V.[am]}$$$$V2.0)
- inhibition [1]: 65%
- inhibition [2]: 48%

SMILES: CC(C)C[C@H](NC(=O)[C@@H](NC(=O)[C@H](CCC(N)=O)NC(=O)/C=C/C(=O)N[C@@H](C)C(=O)NCC(=O)N[C@@H](Cc1ccccc1)C(=O)O)c1ccccc1)C(=O)N[C@H](C(N)=O)C(C)C (HELM PEPTIDE1{[C[C@H](NC(=O)/C=C/C(=O)[*:2])C(=O)NCC(=O)N[C@@H](Cc1ccccc1)C(=O)O].Q.[Phg].L.V.[am]}$$$$V2.0)
- inhibition [1]: 30%
- inhibition [2]: 68%

SMILES: CC[C@H](C)[C@H](NC(=O)[C@H](CC(N)=O)NC(=O)/C=C/C(=O)N[C@@H](C)C(=O)NCC(=O)N[C@@H](Cc1ccccc1)C(=O)O)C(=O)N[C@H](C(=O)N[C@H](C(N)=O)C(C)C)C(C)C (HELM PEPTIDE1{[C[C@H](NC(=O)/C=C/C(=O)[*:2])C(=O)NCC(=O)N[C@@H](Cc1ccccc1)C(=O)O].N.I.V.V.[am]}$$$$V2.0)
- inhibition [1]: 33%
- inhibition [2]: 21%

SMILES: CC(C)[C@H](NC(=O)[C@@H](NC(=O)[C@H](Cc1ccccc1)NC(=O)[C@H](CCC(N)=O)NC(=O)/C=C/C(=O)N[C@@H](C)C(=O)NCC(=O)N[C@@H](Cc1ccccc1)C(=O)O)C(C)C)C(N)=O (HELM PEPTIDE1{[C[C@H](NC(=O)/C=C/C(=O)[*:2])C(=O)NCC(=O)N[C@@H](Cc1ccccc1)C(=O)O].Q.F.V.V.[am]}$$$$V2.0)
- inhibition [1]: 58%
- inhibition [2]: 45%
